ChEMBL document CHEMBL1159380, “Marine natural products as novel antioxidant prototypes” (J Nat Prod, 2003)
The source made the active and inactive calls. No cut-off for these calls is given here.

Key:
HL-60 = assay: Antioxidant activity against TPA-induced ROS production in human HL60 cells by 2',7'-dichlorodihydrofluorescein diacetate cellular-based assay; format: functional, cell-based
How it was run: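 HL-60 cells (1 × 10^6 cells/mL) in RPMI 1640 with 10% FBS and antibiotics, 37 °C, 5% CO2. Cells were pretreated 30 min with a range of test concentrations, then stimulated 30 min with 100 ng/mL TPA, then given DCFH-DA (5 μg/mL) for 15 min. DCF fluorescence was read at 530 nm, and percent inhibition was calculated against TPA-treated controls without test material.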

[1] = tested on: Radical scavenging activity; assay: Antioxidant activity assessed as DPPH free radical scavenging activity by TLC […] assay; format: functional
How it was run: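 Compounds were dissolved in DMSO at 2.0 mg/mL and 4.0 μg of each was spotted onto scored silica gel GF TLC plates. Residual DMSO was removed under vacuum. Plates were sprayed with 0.2% (w/v) DPPH in MeOH and radical scavenging was judged visually 30 min after spraying.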

IC50 (HL-60; Homo sapiens, HL-60) | IC50 (HL-60; hl-60) | Molecule | Activity [1] | Activity (HL-60)
209 µM | – | CC(C)=CCC[C@H](C)c1ccc(C)cc1O | – | –
> 14.6 µM | – | C/C(=C\Cc1cc(O)c(Br)cc1O)CCCC(C)(C)O | Active | –
49 µM | – | CC(=O)OC/C=C(\OC(C)=O)C(C)=O | inactive | –
– | – | Cc1ccc([C@@H](C)CCCC(C)(C)O)c(O)c1 | – | inactive
> 55 µM | – | COc1cc2ccnc3c2c(c1OC)NC=C3 [AAPTAMINE] | Active | –
11 µM | – | CCC(C)CC(C(=O)N/C=C\c1c[nH]c2ccccc12)N(C)Cc1ccc(O)cc1 (stereo not given) [ARAGILAMIDE] | – | –
9.7 µM | – | O=C1O[C@H]([C@@H](O)CO)C(O)=C1O [ASCORBIC ACID] | Active | –
6.1 µM | – | OCc1cc(Br)c(O)c(O)c1Cc1ccc(O)c(Br)c1 [AVRAINVILLEOL] | Active | –
4 µM | – | CC(C)=CCC/C(C)=C/Cc1cc(O)c(Br)cc1O [CYMOPOL] | Active | –
18.3 µM | – | COc1c(OC)c(O)c2c(=O)c(C)c(/C=C/c3cc(OC(C)=O)cc(OC(C)=O)c3)oc2c1OC [HORMOTHAMNIONE DIACETATE] | inactive | –
> 31 µM | – | COc1c(OC)c(O)c2c(=O)c(C)c(/C=C/c3cc(O)cc(O)c3)oc2c1OC [HORMOTHAMNIONE] | – | –
> 55 µM | – | COc1cc2ccnc3c2c(c1O)N(C)C=C3 [ISOAAPTAMINE] | Active | –
27 µM | – | CC1(C)CCC[C@]2(C)[C@H]3C=C4C=C(O)C(=O)C=C4O[C@@]3(C)CC[C@@H]12 [PUUPEHENONE] | Active | –
> 23 µM | – | O=C1C(C2=C3c4ccccc4NC3/C(=C\c3ccc(O)cc3)C2=O)=C2C(=Nc3ccccc32)/C1=C\c1ccc(O)cc1 (stereo not given) [SCYTONEMIN] | – | –
– | 255 µM | VITAMIN E [listing 1 of 2 here] | – | –
– | – | VITAMIN E [listing 2 of 2 here] | Active | –
